Results from ChEMBL document CHEMBL5154878, “Potent Inhibition of SARS-CoV-2 nsp14 N7-Methyltransferase by Sulfonamide-Based Bisubstrate Analogues” (J Med Chem, 2022).
Active and inactive are the calls of the source. The calls are words filed in the database; no cut-off is given here.

What was measured:
[1] = target: Replicase polyprotein 1ab (Severe acute respiratory syndrome coronavirus 2) (UniProt P0DTD1); test: Inhibition of N7-MTase activity of SARS-CoV-2 N-terminus hexahistidine tag nsp14 expressed in Escherichia coli C2566 at 5 uM using [3H]SAM as substrate incubated for 30 mins in presence of mGpppAC4 synthetic RNA by filter binding assay relative to control
[2] = target: Replicase polyprotein 1ab (Severe acute respiratory syndrome coronavirus 2, UniProt P0DTD1); test: Inhibition of N7-MTase activity of SARS-CoV-2 N-terminus hexahistidine tag nsp14 expressed in Escherichia coli C2566 using [3H]SAM as substrate incubated for 30 mins in presence of mGpppAC4 synthetic RNA by radioactive filter binding assay
[3] = test system: Severe acute respiratory syndrome coronavirus 2; test: Binding affinity to SARS-CoV N-terminus hexahistidine tag nsp14 expressed in Escherichia coli C2566 assessed as shift in melting temperature at >2 uM by SYPRO orange dye based thermal shift assay
[4] = target: Replicase polyprotein 1ab (Severe acute respiratory syndrome coronavirus 2) (UniProt P0DTD1); test: Binding affinity to SARS-CoV-2 N-terminus hexahistidine tag nsp14 expressed in Escherichia coli C2566 assessed as change in melting temperature at 0.5 mM by SYPRO orange dye based thermal shift assay
Outline: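 nsp14 (freshly purified, 5 μM, in 20 mM Hepes pH 7.5, 150 mM NaCl, ≤5% DMSO) incubated with compound from 500 μM down to 8.4 nM (3-fold serial dilution) plus Sypro Orange 0.00056×. Melt ramp 1 °C per minute, 25–95 °C. Tm from Boltzmann fit; ΔTm taken against DMSO control. Duplicates; Kd from inflection of ΔTm versus concentration.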

[5] = Inhibition of N7-MTase activity of SARS-CoV N-terminus hexahistidine tag nsp14 expressed in Escherichia coli C2566 using [3H]SAM as substrate incubated for 30 mins in presence of mGpppAC4 synthetic RNA by radioactive filter binding assay; set-up: species or system Severe acute respiratory syndrome-related coronavirus
[6] = Selectivity index, ratio of IC50 for human RNA N7-MTase to IC50 for SARS-CoV-2 nsp14 N7-MTase activity using [3H]SAM as substrate incubated for 30 mins in presence of mGpppAC4 synthetic RNA by radioactive filter binding assay
[7] = target: Replicase polyprotein 1ab (Severe acute respiratory syndrome coronavirus 2) (UniProt P0DTD1); test: Inhibition of N7-MTase activity of SARS-CoV-2 N-terminus hexahistidine tag nsp14 expressed in Escherichia coli C2566 assessed as fold change using [3H]SAM as substrate incubated for 30 mins in presence of mGpppAC4 synthetic RNA by radioactive filter binding assay
[8] = Inhibition of human RNA N7-MTase expressed in Escherichia coli measured using [3H]SAM as substrate incubated for 30 mins in presence of mGpppAC4 synthetic RNA by radioactive filter binding assay
[9] = species on record: Homo sapiens; test: Inhibition of human RNA N7-MTase expressed in Escherichia coli measured upto 50 uM using [3H]SAM as substrate incubated for 30 mins in presence of mGpppAC4 synthetic RNA by radioactive filter binding assay; details: DDE = dose-dependent effect

Row | Compound | inhibition [1] | IC50 [2] | also measured
1 | N#Cc1cc(S(=O)(=O)NC[C@H]2O[C@@H](n3cnc4c(N)ncnc43)[C@H](O)[C@@H]2O)ccc1F | 90% | 899 nM | –
2 | Nc1ncnc2c1ncn2[C@@H]1O[C@H](CNS(=O)(=O)c2ccc(F)c([N+](=O)[O-])c2)[C@@H](O)[C@H]1O | 87% | 4400 nM | –
3 | Nc1ncnc2c1ncn2[C@@H]1O[C@H](CNS(=O)(=O)c2ccc(Cl)c(Cl)c2)[C@@H](O)[C@H]1O | 87% | 482 nM | –
4 | CCN(C[C@H]1O[C@@H](n2cnc3c(N)ncnc32)[C@H](O)[C@@H]1O)S(=O)(=O)c1cccc([N+](=O)[O-])c1 | 75% | 516 nM | –
5 | Nc1ncnc2c1ncn2[C@@H]1O[C@H](CNS(=O)(=O)c2ccc(Br)c([N+](=O)[O-])c2)[C@@H](O)[C@H]1O | 85% | 2900 nM | –
6 | COc1ccc(S(=O)(=O)N(CCCCNc2cccc3ccccc23)C[C@H]2O[C@@H](n3cnc4c(N)ncnc43)[C@H](O)[C@@H]2O)cc1[N+](=O)[O-] | 100% | 30 nM | Activity [3]: Active; ΔTm [4]: 11 °C
7 | Nc1ncnc2c1ncn2[C@@H]1O[C@H](CNS(=O)(=O)c2cccc([N+](=O)[O-])c2)[C@@H](O)[C@H]1O | 80% | 3590 nM | –
8 | CCOC(=O)CCCCN(C[C@H]1O[C@@H](n2cnc3c(N)ncnc32)[C@H](O)[C@@H]1O)S(=O)(=O)c1ccc(OC)c([N+](=O)[O-])c1 | 100% | 114 nM | –
9 | N#Cc1cc(S(=O)(=O)NC[C@H]2O[C@@H](n3cnc4c(N)ncnc43)[C@H](O)[C@@H]2O)ccc1Cl | 100% | 1010 nM | –
10 | CCN(C[C@H]1O[C@@H](n2cnc3c(N)ncnc32)[C@H](O)[C@@H]1O)S(=O)(=O)c1ccc(Br)c([N+](=O)[O-])c1 | 100% | 80 nM | –
11 | CCN(C[C@H]1O[C@@H](n2cnc3c(N)ncnc32)[C@H](O)[C@@H]1O)S(=O)(=O)c1ccc(OC)c([N+](=O)[O-])c1 | 100% | 44 nM | –
12 | Nc1ncnc2c1ncn2[C@@H]1O[C@H](CNS(=O)(=O)c2cccc([N+](=O)[O-])c2Cl)[C@@H](O)[C@H]1O | 75% | 2100 nM | IC50 [5]: 1400 nM
13 | Nc1ncnc2c1ncn2[C@@H]1O[C@H](CNS(=O)(=O)c2ccc([N+](=O)[O-])cc2Cl)[C@@H](O)[C@H]1O | 21% | – | –
14 | CCc1ccc(S(=O)(=O)NC[C@H]2O[C@@H](n3cnc4c(N)ncnc43)[C@H](O)[C@@H]2O)cc1[N+](=O)[O-] | 98% | 244 nM | –
15 | CCN(C[C@H]1O[C@@H](n2cnc3c(N)ncnc32)[C@H](O)[C@@H]1O)S(=O)(=O)c1ccc(C)c([N+](=O)[O-])c1 | 100% | 38 nM | –
16 | Nc1ncnc2c1ncn2[C@@H]1O[C@H](CNS(=O)(=O)c2ccc([N+](=O)[O-])cc2)[C@@H](O)[C@H]1O | 25% | 14100 nM | IC50 [5]: 7600 nM
17 | CCN(C[C@H]1O[C@@H](n2cnc3c(N)ncnc32)[C@H](O)[C@@H]1O)S(=O)(=O)c1cccc(C#N)c1 | 65% | 960 nM | –

Row | Compound | inhibition [1] | IC50 [2] | also measured
18 | Nc1ncnc2c1ncn2[C@@H]1O[C@H](CNS(=O)(=O)c2cccc(Cl)c2)[C@@H](O)[C@H]1O | 20% | – | –
19 | Nc1ncnc2c1ncn2[C@@H]1O[C@H](CNS(=O)(=O)c2ccc(C(F)(F)F)cc2[N+](=O)[O-])[C@@H](O)[C@H]1O | 60% | 3500 nM | IC50 [5]: 3300 nM
20 | CCN(C[C@H]1O[C@@H](n2cnc3c(N)ncnc32)[C@H](O)[C@@H]1O)S(=O)(=O)c1ccc(C(F)(F)F)cc1[N+](=O)[O-] | 84% | 5000 nM | –
21 | Nc1ncnc2c1ncn2[C@@H]1O[C@H](CNS(=O)(=O)c2ccc(Cl)cc2)[C@@H](O)[C@H]1O | 25% | 13000 nM | –
22 | CCN(C[C@H]1O[C@@H](n2cnc3c(N)ncnc32)[C@H](O)[C@@H]1O)S(=O)(=O)c1ccc(Cl)c(Cl)c1 | 100% | 100 nM | –
23 | Cc1ccc(S(=O)(=O)NC[C@H]2O[C@@H](n3cnc4c(N)ncnc43)[C@H](O)[C@@H]2O)cc1[N+](=O)[O-] | 100% | 342 nM | –
24 | CCN(C[C@H]1O[C@@H](n2cnc3c(N)ncnc32)[C@H](O)[C@@H]1O)S(=O)(=O)c1ccc(C)c(Cl)c1 | 95% | 56 nM | Activity [3]: Active; ΔTm [4]: 11 °C
25 | COc1ccc(S(=O)(=O)NC[C@H]2O[C@@H](n3cnc4c(N)ncnc43)[C@H](O)[C@@H]2O)cc1[N+](=O)[O-] | 90% | 146 nM | –
26 | COc1ccc(S(=O)(=O)NC[C@H]2O[C@@H](n3cnc4c(N)ncnc43)[C@H](O)[C@@H]2O)c([N+](=O)[O-])c1 | 70% | 1400 nM | IC50 [5]: 2600 nM
27 | CCN(C[C@H]1O[C@@H](n2cnc3c(N)ncnc32)[C@H](O)[C@@H]1O)S(=O)(=O)c1cccc(Cl)c1 | 65% | 442 nM | –
28 | N#Cc1cccc(S(=O)(=O)NC[C@H]2O[C@@H](n3cnc4c(N)ncnc43)[C@H](O)[C@@H]2O)c1 | 80% | 5300 nM | –
29 | COc1ccc(S(=O)(=O)N(CCCCOC(C)=O)C[C@H]2O[C@@H](n3cnc4c(N)ncnc43)[C@H](O)[C@@H]2O)cc1[N+](=O)[O-] | 100% | 80 nM | –
30 | CCN(C[C@H]1O[C@@H](n2cnc3c(N)ncnc32)[C@H](O)[C@@H]1O)S(=O)(=O)c1ccc(OC)c(C#N)c1 | 100% | 19 nM | Ratio IC50 [6]: > 2000; fold change (FC) [7]: 2000; IC50 [8]: 52800 nM; Activity [3]: Active; ΔTm [4]: 11 °C; inhibition [9]: Dde
31 | Cc1ccc(S(=O)(=O)NC[C@H]2O[C@@H](n3cnc4c(N)ncnc43)[C@H](O)[C@@H]2O)cc1Cl | 90% | 344 nM | –
32 | COc1cc([N+](=O)[O-])ccc1S(=O)(=O)NC[C@H]1O[C@@H](n2cnc3c(N)ncnc32)[C@H](O)[C@@H]1O | 77% | 5100 nM | IC50 [5]: 25000 nM
33 | COc1ccc(S(=O)(=O)NC[C@H]2O[C@@H](n3cnc4c(N)ncnc43)[C@H](O)[C@@H]2O)cc1C#N | 100% | 514 nM | –
